pIC50: −log10 of the molar value. Values after ≈ are worked out from the molar mass of the structure shown.
Experiments:
[1] = molecular target: T1, Sodium- and chloride-dependent glycine transporter 1 (Rattus norvegicus, UniProt P28572); test: Displacement of [3H]glycine from GlyT1 in rat C6 glioma cells incubated for 30 mins prior to substrate addition measured after 10 mins by scintillation counting analysis; format: cell-based
T1 sequence (P28572 whole entry): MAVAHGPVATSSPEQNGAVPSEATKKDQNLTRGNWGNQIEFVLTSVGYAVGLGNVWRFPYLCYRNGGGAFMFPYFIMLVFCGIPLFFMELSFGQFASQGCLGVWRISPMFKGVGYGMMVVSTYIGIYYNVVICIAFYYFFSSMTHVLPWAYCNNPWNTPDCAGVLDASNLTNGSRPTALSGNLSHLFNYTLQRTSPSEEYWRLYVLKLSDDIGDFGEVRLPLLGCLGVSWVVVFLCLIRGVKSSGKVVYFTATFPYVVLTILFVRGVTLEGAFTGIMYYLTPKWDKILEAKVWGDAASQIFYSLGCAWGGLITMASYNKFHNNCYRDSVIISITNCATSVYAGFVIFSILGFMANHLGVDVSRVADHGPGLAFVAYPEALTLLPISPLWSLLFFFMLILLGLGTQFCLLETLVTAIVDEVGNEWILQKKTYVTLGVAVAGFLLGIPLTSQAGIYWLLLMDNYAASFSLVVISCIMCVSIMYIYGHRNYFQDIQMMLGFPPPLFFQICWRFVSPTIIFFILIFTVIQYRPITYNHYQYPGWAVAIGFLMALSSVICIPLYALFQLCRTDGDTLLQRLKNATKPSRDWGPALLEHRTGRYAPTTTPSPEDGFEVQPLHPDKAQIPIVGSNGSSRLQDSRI

[2] = molecular target: T2, Sodium- and chloride-dependent glycine transporter 1 (Rattus norvegicus) (UniProt P28572); settings: C6 glioma, 10 uM
T2 sequence (whole entry): T1 sequence (P28572 whole entry)

[3] = Aqueous solubility of the compound at pH 6.8 after 20 hrs by HPLC analysis; format: physicochemical; settings: buffer; for solubility at 20 h: pH 6.8; for solubility: pH 6.8, 20 h, 20 h
MDR1 = test: (§1) Apparent permeability from apical to basolateral side in pig LLC-PK1 cells expressing MDR1 after 2 hrs by LC-MS/MS analysis; format: ADME, cell-based, Sus scrofa; settings: LLC-PK1
Method in brief: (§2)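 Transport in LLC-PK1 cells and in LLC-GA5-COL150 cells (LLC-PK1 transfected with human MDR1). Papp = amount transported divided by initial donor concentration. Efflux ratio compares the Papp of the two directions (BA/AB).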

[4] = Intrinsic clearance in ddY mouse liver microsomes by LC-MS/MS analysis; format: ADME, Microsome; settings: read-out: CLH
Method in brief: (§3)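 Liver microsome CLint was run in duplicate.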

[5] = Lipophilicity, log D of the compound at pH 7.4; format: physicochemical; settings: buffer
[6] = Intrinsic clearance in human liver microsomes after 30 mins by LC-MS/MS analysis; format: ADME, Microsome; settings: read-out: CLH; method in brief: as §3
[7] = Ratio of brain to plasma in ddY mouse at 1 mg/kg, iv by LC-MS analysis; format: ADME, organism-based; set-up: dose 1 mg/kg, route intravenous; settings: read-out: BPR
[8] = molecular target: T3, Sodium- and chloride-dependent glycine transporter 2 (Rattus norvegicus, UniProt P58295); test: Displacement of [3H]glycine from GlyT2 in Wistar rat brainstem cells after 10 mins by scintillation counting analysis; format: cell-based
T3 sequence (P58295 whole entry): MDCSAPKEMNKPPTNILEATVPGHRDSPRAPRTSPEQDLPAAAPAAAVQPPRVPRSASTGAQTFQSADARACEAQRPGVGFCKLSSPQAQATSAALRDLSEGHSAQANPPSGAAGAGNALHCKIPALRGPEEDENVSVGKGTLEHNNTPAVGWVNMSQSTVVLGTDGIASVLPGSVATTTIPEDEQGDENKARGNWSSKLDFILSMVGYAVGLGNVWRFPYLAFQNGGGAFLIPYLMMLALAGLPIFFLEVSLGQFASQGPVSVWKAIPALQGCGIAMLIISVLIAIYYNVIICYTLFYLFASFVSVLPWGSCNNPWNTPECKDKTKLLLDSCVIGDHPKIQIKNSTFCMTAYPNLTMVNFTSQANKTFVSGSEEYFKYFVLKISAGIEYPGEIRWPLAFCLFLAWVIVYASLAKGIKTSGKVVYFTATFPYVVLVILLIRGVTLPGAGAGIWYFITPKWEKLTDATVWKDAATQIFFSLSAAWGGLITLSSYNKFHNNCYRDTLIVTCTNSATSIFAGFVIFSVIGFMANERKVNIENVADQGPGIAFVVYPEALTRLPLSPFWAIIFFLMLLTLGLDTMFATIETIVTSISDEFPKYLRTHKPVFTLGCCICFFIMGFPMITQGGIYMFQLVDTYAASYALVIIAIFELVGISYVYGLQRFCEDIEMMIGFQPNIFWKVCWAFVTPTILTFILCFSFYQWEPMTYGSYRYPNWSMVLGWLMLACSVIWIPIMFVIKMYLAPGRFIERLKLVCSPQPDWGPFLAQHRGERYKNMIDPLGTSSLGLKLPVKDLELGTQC

LLC-PK1 = test: as §1; format: ADME, cell-based, Sus scrofa; settings: llc-pk1, 2 h, 2 h; method in brief: as §2
[9] = AUC in ddY mouse at 1 mg/kg, iv by LC/MS analysis; format: ADME, organism-based; set-up: dose 1 mg/kg, route intravenous; settings: plasma
Method in brief: (§4)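 Single dose given iv at 1 mg/kg or po at 3 mg/kg; each value is the mean of n = 3 measurements.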

[10] = Cmax in ddY mouse at 3 mg/kg, po by LC/MS analysis; format: ADME, organism-based; set-up: dose 3 mg/kg, route oral; settings: in vivo; method in brief: as §4
[11] = Oral bioavailability in ddY mouse at 3 mg/kg by LC/MS analysis; format: ADME, organism-based; settings: in vivo; method in brief: as §4
[12] = Intrinsic clearance in cynomolgus monkey liver microsomes after 30 mins by LC-MS/MS analysis; format: ADME, Macaca fascicularis, Microsome; settings: read-out: CLH; method in brief: as §3
[13] = Plasma clearance in ddY mouse at 1 mg/kg, iv by LC/MS analysis; format: ADME, organism-based; set-up: dose 1 mg/kg, route intravenous; method in brief: as §4
[14] = Volume of distribution at steady state in cynomolgus monkey at 1 mg/kg, iv by LC/MS analysis; format: ADME, organism-based, Macaca fascicularis; set-up: dose 1 mg/kg, route intravenous; settings: in vivo, read-out: Vdss
Method in brief: (§5)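 Single intravenous dose as a pharmacokinetic study, with each parameter reported as the mean of n = 3 measurements.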

[15] = AUC in cynomolgus monkey at 1 mg/kg, iv by LC/MS analysis; format: ADME, organism-based, Macaca fascicularis; set-up: dose 1 mg/kg, route intravenous; settings: plasma; method in brief: as §4
[16] = AUC in cynomolgus monkey at 3 mg/kg, po by LC/MS analysis; format: ADME, organism-based, Macaca fascicularis; set-up: dose 3 mg/kg, route oral; settings: plasma; method in brief: as §4
[17] = AUC in ddY mouse at 3 mg/kg, po by LC/MS analysis; format: ADME, organism-based; set-up: dose 3 mg/kg, route oral; settings: plasma; method in brief: as §4
[18] = Oral bioavailability in cynomolgus monkey at 3 mg/kg by LC/MS analysis; format: ADME, organism-based, Macaca fascicularis; settings: in vivo; method in brief: as §4
[19] = Half life in ddY mouse at 1 mg/kg, iv by LC/MS analysis; format: ADME, organism-based; set-up: dose 1 mg/kg, route intravenous; settings: in vivo; method in brief: as §4
[20] = Cmax in cynomolgus monkey at 3 mg/kg, po by LC/MS analysis; format: ADME, organism-based, Macaca fascicularis; set-up: dose 3 mg/kg, route oral; settings: in vivo; method in brief: as §4
[21] = Plasma clearance in cynomolgus monkey at 1 mg/kg, iv by LC/MS analysis; format: ADME, organism-based, Macaca fascicularis; set-up: dose 1 mg/kg, route intravenous; method in brief: as §4
[22] = Half life in cynomolgus monkey at 1 mg/kg, iv by LC/MS analysis; format: ADME, organism-based, Macaca fascicularis; set-up: dose 1 mg/kg, route intravenous; settings: in vivo; method in brief: as §4
[23] = Volume of distribution at steady state in ddY mouse at 1 mg/kg, iv by LC/MS analysis; format: ADME, organism-based; set-up: dose 1 mg/kg, route intravenous; settings: in vivo, read-out: Vdss; method in brief: as §5

SMILES: CCc1nnc(-c2ccc(-c3ccccc3)cc2)n1-c1cccc(C(F)(F)F)c1C
- pIC50 [1]: < 5.00
- inhibition [2]: 38%

SMILES: CCc1nnc(-c2ccc(-c3ccccc3)cc2)n1-c1ccccc1F
- solubility at 20 h [3]: < 1 µM

SMILES: CCc1nnc(-c2ccc(-c3ccccc3)cc2)n1-c1cccc(C#N)c1C
- Papp A→B at 2 h (MDR1): 27.5 ×10⁻⁶ cm/s
- solubility at 20 h [3]: < 1 µM
- CLint scaled [4]: > 1000 mL/min/kg
- logD [5]: 4.1
- CLint scaled [6]: 126 mL/min/kg

SMILES: CCc1nnc(-c2ccc(-c3ccccc3)cc2)n1-c1cccc(Cl)c1C
- pIC50 [1]: 5.66

SMILES: CCc1nnc(-c2ccc(-c3ccccc3)nc2)n1-c1cccc(C#N)c1C
- Papp A→B at 2 h (MDR1): 29.6 ×10⁻⁶ cm/s
- solubility [3]: 98 µM (≈ 35.8 µg/mL)
- Kp [7]: 0.7

SMILES: Cc1nnc(-c2ccc(-c3ccccn3)cc2)n1-c1ccccc1F
- pIC50 [8]: 5.80
- pIC50 [1]: 6.07

SMILES: CCc1nnc(-c2ccc(-c3ccccc3)cc2)n1-c1cccc(Br)c1C
- pIC50 [1]: 5.66

SMILES: CCc1nnc(-c2ccc(-c3ccccc3)cc2)n1-c1cccc2cnccc12
- Papp A→B at 2 h (MDR1): 25.6 ×10⁻⁶ cm/s
- solubility at 20 h [3]: 5 µM (≈ 1.88 µg/mL)
- CLint scaled [4]: > 1000 mL/min/kg
- logD [5]: 4.1
- CLint scaled [6]: 374 mL/min/kg

SMILES: CCc1nnc(-c2ccc(-c3ccccc3)cc2)n1-c1cccc(CN(C)C)c1C
- pIC50 [1]: 4.54

SMILES: CCc1nnc(C2CCN(c3ccccc3)CC2)n1-c1ccccc1F
- pIC50 [1]: 5.18

SMILES: CCc1nnc(N2CCC(c3ccccc3)CC2)n1-c1ccccc1F
- pIC50 [1]: 5.43

SMILES: Cc1nnc(-c2ccc(-c3cccnc3)cc2)n1-c1ccccc1F
- pIC50 [1]: 5.15

SMILES: CCc1nnc(-c2ccc(-c3ccccc3)cc2)n1-c1cccc(C(=O)OC)c1C
- pIC50 [1]: 5.29

SMILES: CCc1nnc(-c2ccc(-c3ccccc3)cc2)n1-c1cccc(C(N)=O)c1C
- pIC50 [1]: 5.41

SMILES: Cc1nnc(-c2ccc(-c3ccncc3)cc2)n1-c1ccccc1F
- pIC50 [1]: 5.23

SMILES: CCc1nnc(-c2ccc(-c3ccccc3)nc2)n1-c1ccccc1F
- solubility at 20 h [3]: 31 µM (≈ 10.7 µg/mL)

SMILES: CCc1nnc(-c2ccc(-c3ccccc3)cc2)n1-c1cccc(COC)c1C
- pIC50 [1]: 5.62

SMILES: CCc1nnc(N2CCN(c3ccccc3)CC2)n1-c1ccccc1F
- pIC50 [1]: 5.59

SMILES: CCc1nnc(-c2ccc(-c3ccccc3)nc2)n1-c1cccc(C#N)c1C (atropisomer S)
- solubility at 20 h [3]: 94 µM (≈ 34.4 µg/mL)

SMILES: CCc1nnc(-c2ccc(-c3ccccc3)cc2)n1-c1cccc(CC#N)c1C
- pIC50 [1]: 5.55

SMILES: CCc1nnc(-c2ccc(-c3ccccc3)cc2)n1-c1cccc(N(C)C)c1C
- pIC50 [1]: 5.51

SMILES: CCc1nnc(-c2ccc(-c3ccccc3)nc2)n1-c1cccc(C#N)c1C (atropisomer R)
- Papp (LLC-PK1): 35.4 ×10⁻⁶ cm/s
- AUC [9]: 248 ng·h/mL
- solubility [3]: 95 µM (≈ 34.7 µg/mL)
- CLint scaled [4]: 787 mL/min/kg
- Cmax [10]: 319 ng/mL
- bioavailability [11]: 32%
- CLint scaled [12]: 162 mL/min/kg
- clearance [13]: 67 mL/min/kg
- Vd [14]: 3.4 L/kg
- logD [5]: 3
- AUC [15]: 875 ng·h/mL
- AUC [16]: 522 ng·h/mL
- AUC [17]: 235 ng·h/mL
- bioavailability [18]: 23%
- half-life [19]: 0.22 h
- Cmax [20]: 141 ng/mL
- CLint scaled [6]: 55 mL/min/kg
- clearance [21]: 21 mL/min/kg
- half-life [22]: 2.4 h
- Vd [23]: 1 L/kg
